From ChEMBL document CHEMBL1127479, “Synthesis and structure-activity studies of N,N'-diarylguanidine derivatives. N-(1-naphthyl)-N'-(3-ethylphenyl)-N'-methylguanidine: a new, selective noncompetitive NMDA receptor antagonist” (J Med Chem, 1994)

What was measured:
[1] = biological target: Glutamate NMDA receptor; assay: In vitro concentration required to inhibit specific [3H]MK-801 radioligand binding to N-methyl-D-aspartate (NMDA) receptor on rat brain membrane
Outline: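 Rat brain crude synaptic membranes, thawed, pretreated at 1 mg protein/mL with 0.01% Triton X-100 for 15 min at 37 °C, then washed three times by centrifugation. Filtration stop. IC50 taken from displacement curves or nonlinear least-squares regression.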

[2] = Tested in vitro for the concentration required to inhibit specific [3H]DTG radioligand binding to sigma receptor on guinea pig brain membrane

| IC50 [1] | IC50 [2] | SMILES |
| --- | --- | --- |
| 13300 nM | – | Cc1ccc(N=C(N)Nc2ccc(C)cc2)cc1 |
| 117 nM | – | CCN(C(N)=Nc1cccc2ccccc12)c1cccc2ccccc12 |
| 115 nM | – | CN(C(N)=Nc1cccc2ccccc12)c1cccc2ccccc12 |
| 228 nM | – | NC(=Nc1ccccc1I)Nc1ccccc1I |
| 36 nM | – | CCc1cccc(N(C)C(N)=Nc2cccc3ccccc23)c1 |
| 484 nM | – | NC(=Nc1cccc2ccccc12)N(c1ccccc1)c1cccc2ccccc12 |
| 859 nM | – | CC(C)c1ccccc1N=C(N)N(C)c1cccc2ccccc12 |
| 10300 nM | 245 nM | CCc1ccc(NC(=N)Nc2ccc(CC)cc2)cc1 |
| 23200 nM | – | CC(C)c1ccc(NC(=N)Nc2ccc(C(C)C)cc2)cc1 |
| 10000 nM | – | NC(=Nc1cccc2ccccc12)N1CCCCCC1 |
| 820 nM | 14 nM | CCc1ccccc1NC(=N)Nc1ccccc1CC |
| 39 nM | – | CCc1cccc(NC(=N)Nc2cccc3ccccc23)c1 |
| 12700 nM | – | N=C(Nc1ccc2ccccc2c1)Nc1ccc2ccccc2c1 |
| 1690 nM | – | CN(C(N)=Nc1cccc(N=[N+]=[N-])c1)c1cccc2ccccc12 |
| 168 nM | – | CCc1cccc(NC(=N)Nc2cccc(CC)c2)c1 |
| 1030 nM | – | CN(C(N)=Nc1cccc2ccccc12)c1ccccc1 |
| 10000 nM | – | CCc1cccc(N=C(N)N2CCC(c3ccccc3)CC2)c1 |
| 10000 nM | 8110 nM | NC(=Nc1ccccc1-c1ccccc1)Nc1ccccc1-c1ccccc1 |
| 102 nM | – | CC(C)c1ccccc1N=C(N)Nc1cccc2ccccc12 |
| 470 nM | – | CN(C(=N)N(c1ccccc1)c1cccc2ccccc12)c1cccc2ccccc12 |
| 217 nM | – | CC(C)c1ccccc1N=C(N)Nc1ccccc1C(C)C |
| 1990 nM | – | Cc1cccc(N=C(N)N(C)c2cccc(C)c2)c1 |
| 9120 nM | – | Cc1ccccc1NC(=N)Nc1ccccc1C [DITOLYLGUANIDINE] |
| 192 nM | – | Cc1cccc(NC(=N)Nc2cccc3ccccc23)c1 |
| 335 nM | – | Cc1cccc(NC(=N)Nc2cccc(C)c2)c1 |
| 407 nM | – | CC(C)c1cccc(NC(=N)Nc2cccc(C(C)C)c2)c1 |
| 65 nM | – | CN(C(N)=Nc1cccc2ccccc12)c1cccc(N=[N+]=[N-])c1 |
| 100 nM | – | CCc1cccc(N(C)C(=N)N(C)c2cccc3ccccc23)c1 |

Continued, compound first:

| SMILES | IC50 [1] | IC50 [2] |
| --- | --- | --- |
| N=C(Nc1ccccc1)Nc1ccccc1 | 3450 nM | – |
| NC(=Nc1cccc2ccccc12)Nc1ccccc1I | 209 nM | – |
| NC(=Nc1ccc(Br)cc1)Nc1ccc(Br)cc1 | 34000 nM | – |
| COc1cccc(N=C(N)Nc2cccc(OC)c2)c1 | 493 nM | – |
| N=C(Nc1cccc2ccccc12)Nc1cccc2ccccc12 | 330 nM | – |
| N=C(Nc1cccc2ccccc12)N1CCCCC1 | 10000 nM | – |
| CN(C(=N)N(C)c1cccc2ccccc12)c1cccc2ccccc12 | 69 nM | – |
| N=C(Nc1cccc2c1CCC2)Nc1cccc2c1CCC2 | 506 nM | – |
| CN(C(N)=Nc1cccc(N)c1)c1cccc2ccccc12 | 10000 nM | – |
| CN(C(N)=Nc1cccc2ccccc12)c1cccc(N)c1 | 2070 nM | – |
| NC(=Nc1cccc2ccccc12)NCc1ccccc1 | 2900 nM | – |
| C/[N+](=C(/[NH-])Nc1cccc([N+](=O)[O-])c1)c1cccc2ccccc12 | 2800 nM | – |
| CCc1cccc(N=C(N)N(C)c2cccc3ccccc23)c1 | 537 nM | – |
| CN(C(=N)Nc1cccc2ccccc12)c1cccc([N+](=O)[O-])c1 | 87 nM | – |
| CC(C)(C)c1ccccc1NC(=N)Nc1ccccc1C(C)(C)C | 38300 nM | 356 nM |
| CCN(C(=N)N(C)c1cccc2ccccc12)c1cccc2ccccc12 | 53 nM | – |
| N=C(N1CCc2ccccc21)N1CCc2ccccc21 | > 100000 nM | – |
| N=C(Nc1cccc2ccccc12)N1CCC(c2ccccc2)CC1 | 10000 nM | – |
| CCCc1cccc(NC(=N)Nc2cccc(CCC)c2)c1 | 2000 nM | – |
| CCc1cccc(N(CC)C(N)=Nc2cccc3ccccc23)c1 | 73 nM | – |
| CCc1cccc(N(C)C(=N)N(CC)c2cccc3ccccc23)c1 | 97 nM | – |
